Key:
[1] = test system: healthy participants; test: Safety assessments; format: in vivo, human; details: part 2, Moxifloxacin 400 mg (N = 40)
How it was run: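 Part 2 healthy participants confined from Day −2 of period 1 to Day 9 of period 4. […] AEs monitored throughout, recording duration, severity, causality and outcome, alongside safety ECGs, laboratory tests, physical examination and vital signs.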

[2] = Plasma pharmacokinetics, part 2 main QTc study; format: in vivo, human; details: human, plasma, oral, 400 mg
How it was run: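 Moderate-fat meal 30 min before each dose. Plasma sampled predose on Days 1, 5, 6 and 7, and on Day 7 at 0.5–24 h postdose. Test compound assayed by validated UHPLC-MS/MS (3.00–1000 ng mL−1).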

[3] = test system: healthy participants; format: in vivo, human; details: moxifloxacin 400 mg single dose
[4] = test system: QT interval; details: supratherapeutic vs therapeutic doses; cited from earlier work

## COc1c(N2C[C@@H]3CCCN[C@@H]3C2)c(F)cc2c(=O)c(C(=O)O)cn(C3CC3)c12 [Moxifloxacin, moxifloxacin, reference compound]
[1]
  AE: Abdominal pain: 1 (3) n (%)
  AE: Acne: 0 n (%)
  AE: Diarrhea: 0 n (%)
  AE: Gastrointestinal disorders: 2 (5) n (%)
  AE: General disorders and administration site conditions: 1 (3) n (%)
  AE: Immune system disorders: 1 (3) n (%)
  AE: Infections and infestations: 0 n (%)
  AE: Maculopapular rash: 0 n (%)
  AE: Medical device site dermatitis: 0 n (%)
  AE: Nausea: 0 n (%)
  AE: Nervous system disorders: 2 (5) n (%)
  AE: Renal and urinary disorders: 1 (3) n (%)
  AE: Reproductive system and breast disorders: 0 n (%)
  AE: Respiratory, thoracic, and mediastinal disorders: 0 n (%)
  AE: Skin and subcutaneous tissue disorders: 0 n (%)
  AE: Vessel puncture site pain: 1 (3) n (%)
  Any AE: 4 (10) n (%)
  Any drug-related AE: 2 (5) n (%)
  Drug-related AE: Abdominal pain: 1 (3) n (%)
  Drug-related AE: Acne: 0 n (%)
  Drug-related AE: Diarrhea: 0 n (%)
  Drug-related AE: Fatigue: 0 n (%)
  Drug-related AE: Gastrointestinal disorders: 1 (3) n (%)
  Drug-related AE: General disorders and administration site conditions: 0 n (%)
  Drug-related AE: Maculopapular rash: 0 n (%)
  Drug-related AE: Nausea: 0 n (%)
  Drug-related AE: Pruritus: 0 n (%)
  Drug-related AE: Renal and urinary disorders: 1 (3) n (%)
  Drug-related AE: Skin and subcutaneous tissue disorders: 0 n (%)
  Drug-related AE: Urinary hesitation: 1 (3) n (%)
[1]; listed as moxifloxacin
  Any drug-related AE: 2 n (%)
[2]
  Cmax: 1960 ng/mL
  Tmax: 4 h
[3]
  Observations of ΔQTcF >30 ms: no participants

## COc1cnc(-n2cnc(C)n2)c2c1c(C(=O)C(=O)N1CCN(C(=O)c3ccccc3)CC1)cn2COP(=O)(O)O [fostemsavir]
[4]
  QT prolongation: QT prolongation with supratherapeutic doses but not therapeutic doses

## Cc1cc(/C=C/C#N)cc(C)c1Nc1ccnc(Nc2ccc(C#N)cc2)n1 [rilpivirine]
[4]
  QT prolongation: QT prolongation with supratherapeutic doses but not therapeutic doses
